Screening data as filed in PubChem BioAssay.
Hits are enriched below; roughly 1.3% of the tested compounds scored in any of these assays.
HTRA1 inh – inhibitors of human serine peptidase HTRA1; recombinant HTRA1, FP-rhodamine activity-based probe, fluorescence polarization; Q92743; inhibition, % at 5.96 µM; actives 0.5% (n = 340,000); AID 504803; in the data active = inhibition above about 36%;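 note: 0% = enzyme with DMSO and 100% = wells lacking enzyme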
DDE Tn6 FP inh – DD(E)-Tn6 binding inhibition, primary FP screen; actives 0.21% (n = 370,000); inhibition, % at 8.3 µM; Fibrin DD(E) TRITC-Tn6 fluorescence polarization displacement; P02675;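 active = inhibition above a per-campaign cutoff: mean of compounds within control limits plus 3 SD, cut at about 15% in these data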;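 note: 0% = median of all compound wells on the plate and 100% = blocking peptide control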
TCR-CD3 inh – human TCR-CD3 binding inhibition; actives 0.37% (n = 360,000); inhibition, % at 9.4 µM; AID 651800; TAMRA-labeled TCR probe fluorescence, biochemical; in the data active = inhibition above about 19%;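 note: recombinant mutant TCR 2C K166C tagged with TAMRA read by polarization; 0% = receptor in buffer alone and 100% = receptor with positive control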
Tn7 DDE FP – inhibitors of Tn7 peptide binding to human fibrin DD(E) | inhibition, % at 8.3 µM | actives 0.13% (n = 370,000) | FP displacement of FITC-Tn7 peptide from fibrin DD(E); 0% = median of compound wells per plate;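 active = inhibition above the mean of compounds falling within the control limits plus 3 SD of them, cut at about 14% in these data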;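 note: 0% = plate median of compound wells and 100% = 10 µM Aha-Tn7 peptide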
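system = human fibrin DD(E) protein | quantity = DD(E) 2 µM final | medium = Tris/NaCl/CaCl2 buffer, pH 7.8 | also added = labelled Tn7 tracer, 0.1 µM | compound dosing = single point at 8.3 µM | timing = compound with protein 10 min, then 3 h after probe, room temperature | signal = FP measurement | benchmarks = Aha-Tn7 high control | repeats = one replicate per compound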
mABHD4 FP – inhibits mouse alpha/beta hydrolase domain 4 | purified mABHD4, FP-Rh probe fluorescence polarization | Q8VD66 | inhibition, % at 8.92 µM | actives 0.54% (n = 370,000) | AID 720543;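 active = inhibition exceeding the mean over every tested compound plus 3 SD, cut at about 30% in these data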;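 note: 0% = plate median of compound wells and 100% = S159A mutant with DMSO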
Target sequence (Q8VD66 whole entry, looked up, the tested form may be a part): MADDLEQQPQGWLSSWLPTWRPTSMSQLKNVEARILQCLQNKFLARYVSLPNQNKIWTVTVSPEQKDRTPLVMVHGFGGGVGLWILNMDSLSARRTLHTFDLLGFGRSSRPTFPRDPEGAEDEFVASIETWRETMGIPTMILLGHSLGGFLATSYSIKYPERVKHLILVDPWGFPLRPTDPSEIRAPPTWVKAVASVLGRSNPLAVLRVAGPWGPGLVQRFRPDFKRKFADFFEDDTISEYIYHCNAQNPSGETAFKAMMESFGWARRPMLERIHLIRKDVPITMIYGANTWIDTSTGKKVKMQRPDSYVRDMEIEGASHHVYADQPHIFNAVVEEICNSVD
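Test system: mABHD4 protein | Buffer or medium: HEPES pH 7.0 buffer, 150 mM NaCl, 0.01% Pluronic F-127 | Probe or stimulus: FP-Rh fluorescent activity-based probe, added after compound pre-incubation | Timing: Pre-incubation 45 min, probe exposure 60 min, at 25 °C | Technique: Fluorescence polarization, excitation 525 nm, emission 598 nm, BODIPY TMR filters | Repeats: Single well per compound (singlicate)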
DDE Tn7 confirm – DD(E)-Tn7 binding inhibition, FP confirmation; shares compounds with Tn7 DDE FP; FP displacement of TRITC-Tn7 peptide from DD(E); 0% set at plate's compound-well median; inhibition, % at 8.3 µM; actives 5% (n = 460); AID 720628;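 active = inhibition above the campaign cutoff, the mean of compounds within control limits plus 3 SD, cut at about 14% in these data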;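 note: 100% = median FP of high control wells holding Aha-Tn7 inhibitor peptide; displacers lower polarization since freed probe rises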
DDE Tn7 FP ctr – counter-screen hit for Tn7 peptide-fibrin DD(E) binding disruption; TRITC-Tn7 probe displacement, fluorescence polarization; actives 3% (n = 460); inhibition, % at 8.3 µM; shares compounds with Tn7 DDE FP;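 active = inhibition above the cutoff, the mean of compounds lying between the control bounds plus 3 SD of those compounds, cut at about 17% in these data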;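 note: 0% = median of compound sample wells and 100% = excess unlabeled Aha-Tn7 peptide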
* hit, by the source's call; . = no result shown.

SMILES	HTRA1 inh	DDE Tn6 FP inh	TCR-CD3 inh	Tn7 DDE FP	mABHD4 FP	DDE Tn7 confirm	DDE Tn7 FP ctr
Cc1cccn2c(=O)c(/C=C(\C#N)C(=O)NCc3ccccc3)c(N3CCC(C(N)=O)CC3)nc12	-5.2	5.2	10.4	16.2*	3.9	6.3	2.0
CN1CCC(NC(=O)CCc2ccccc2)CC1	10.2	-1.4	0.0	13.9*	2.9	4.8	1.7
O=C(CSc1nc(-c2ccccc2)cc(=O)[nH]1)Nc1ccc(F)c(F)c1	-8.7	1.3	-6.7	14.1*	3.0	1.1	-2.7
O=C(COc1coc(CN2CCN(c3ccccc3)CC2)cc1=O)Nc1ccccc1	2.0	12.2	-0.2	-0.8	8.4	.	.
COc1cc2c(C(=O)N3CCN(c4ccccc4)CC3)c(C)oc2cc1Br	-8.4	12.3	-5.0	-0.7	4.5	.	.
Cc1ccc(N/C=C/C(=O)c2cccs2)cc1C	.	11.7	10.7	-3.0	-4.5	.	.
C[C@H]1CN[C@@H](CCO)/C1=C\c1ccccc1	9.7	-1.4	2.0	13.9*	4.5	3.0	5.2
O=C(NC1CCCCC1)c1ccc2snnc2c1	4.7	-11.7	6.5	-1.1	-7.9	.	.
CCOC(=O)NC(=O)C(/C=N/c1sccc1C(=O)OC)=C(\C)O	.	0.6	6.3	29.1*	15.6	-4.2	-8.3
CCCCn1c(N)c(N(CCOC)C(=O)C2CCN(S(=O)(=O)c3ccc(F)cc3)CC2)c(=O)[nH]c1=O	3.4	-2.3	0.5	17.0*	-3.3	0.4	-3.6
N#C/C(C(=O)N1CCCCC1)=C1\Nc2ccccc2S1	2.2	-2.7	-6.0	5.3	11.1	.	.
COc1ccc([C@H]2N[C@]3(CCCN(Cc4ccc(C(F)(F)F)cc4)C3=O)[C@H]3C(=O)N(Cc4ccccc4)C(=O)[C@@H]23)cc1	-56.8	0.2	-0.5	16.6*	-8.8	7.8	6.6
C=CCN1C(=O)C(Cc2ccccc2)S/C1=N/N=C/c1cccs1 (stereo unspecified)	-14.7	-0.6	-3.9	13.9*	-18.1	-2.0	-8.2
COc1ccc(OC)c(NC(=O)CCNS(=O)(=O)c2ccc3[nH]c(=O)oc3c2)c1	0.2	11.7	6.0	2.5	9.6	.	.
CC(C)CCOc1ccc(C(=O)NCC(c2cccs2)N2CCOCC2)cc1 (stereo unspecified)	-4.2	-4.3	0.0	15.0*	1.0	1.7	-0.6
COc1ccc(/C=N/NC(=O)c2cnccn2)cc1O	-3.0	4.8	4.2	-9.8	-5.3	.	.
CCc1ccc(C(=O)CN2C(=O)NC(C)(c3ccc(C)cc3)C2=O)cc1 (stereo unspecified)	-10.7	-4.3	0.3	-0.2	4.3	.	.
Cc1ccc(C(NC(=O)N2CCCCC2)=C(Cl)Cl)cc1F	3.1	2.5	-2.5	15.3*	7.3	4.8	1.6
O=C(C1CCN(S(=O)(=O)c2cccc([N+](=O)[O-])c2)CC1)N1CCOCC1	-2.4	4.1	5.0	13.8*	-2.1	0.8	-2.7
COc1cccc(CNC(=O)N2CCN(c3ccccc3C)CC2)c1	-13.7	5.7	1.5	-7.0	0.2	.	.
CCn1c(SCC(=O)Nc2ccc(F)cc2F)nc2c(c1=O)SCC2	-2.4	1.4	1.3	3.0	5.0	.	.
O=C(CN(Cc1cccs1)C(=O)CNS(=O)(=O)c1ccc(Cl)cc1)NCc1ccco1	-3.2	3.2	8.6	14.7*	1.4	2.8	-1.6
Cc1ccc(CN2CCCC2(C)C(=O)NC(C)C)cc1 (stereo unspecified)	.	3.4	-1.8	13.9*	-6.6	2.3	2.7
COc1cc(OC)cc(-c2cc3cc(F)ccc3cn2)c1	-37.5	1.1	-1.0	1.2	1.1	.	.
Cc1ccc(C(=O)NC2CCCCN(Cc3ccc(Cl)cc3)C2=O)c(C)c1 (stereo unspecified)	.	0.9	.	2.1	-0.2	.	.
